Experimental data published in ChEMBL document CHEMBL3232709, “Facile synthesis of benzonitrile/nicotinonitrile based s-triazines as new potential antimycobacterial agents” (Eur J Med Chem, 2014).
Values after ≈ are worked out from the molar mass of the structure shown.

How the values were obtained:
[1] = test system: Mycobacterium tuberculosis; experiment: Antimycobacterial activity against Mycobacterium tuberculosis H37Rv assessed as growth inhibition […] by Lowenstein-Jensen agar dilution method; format: functional
Summary of the method: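 Test compounds dissolved in DMSO and added to liquid Lowenstein-Jensen medium at 25, 12.5, 6.25, 3.12 and 1.56 dilutions. Medium sterilised by inspissation, then tubes held 37 °C for 24 h. H37Rv (harvested into 0.85% saline) streaked at 5 × 10⁴ bacilli/tube and incubated at 37 °C. Growth checked at 12, 22 and 28 days against medium-only controls. MIC taken as no colonies or <20 colonies.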

Vero = experiment: Cytotoxicity against African green monkey Vero cells assessed as cell viability after 72 hrs by MTT assay; format: cell-based; settings: Chlorocebus sabaeus
[2] = test system: Mycobacterium tuberculosis; experiment: Antimycobacterial activity against Mycobacterium tuberculosis H37Rv assessed as growth inhibition at 6.25 ug/ml measured within 10 days by BACTEC MGIT method; format: functional; settings: 240 h
Summary of the method: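 Primary single-concentration screen at 6.25 in MGIT tubes containing modified Middlebrook 7H9 broth. H37Rv inoculum was 10⁴–10⁷ CFU/mL, […]. Incubated at 37 °C in the BACTEC MGIT instrument until positive, read daily from day 2. Fluorescence was judged under UV beside positive control and uninoculated tubes. Result scored as % inhibition.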

Structure (SMILES) | MIC99 [1] [µg/mL] | IC50 (Vero) [µg/mL] | inhibition at 6.25 µg/mL [2] [%]
CN1CCN(c2nc(Oc3ccc(C#N)cc3)nc(-c3ccc(N4C(=O)CSC4c4ccccc4)cc3)n2)CC1 (configuration not stated) | 200 (≈ 364 µM) | – | –
CN1CCN(c2nc(Oc3ccc(C#N)cc3)nc(-c3ccc(N4C(=O)CSC4c4ccc(Cl)cc4)cc3)n2)CC1 (configuration not stated) | 62.5 (≈ 107 µM) | – | –
CN1CCN(c2nc(Oc3ccc(C#N)cc3)nc(-c3ccc(N4C(=O)CSC4c4ccc(Br)cc4)cc3)n2)CC1 (configuration not stated) | 25 (≈ 39.8 µM) | > 62.5 | –
CN1CCN(c2nc(Oc3ccc(C#N)cc3)nc(-c3ccc(N4C(=O)CSC4c4ccc(F)cc4)cc3)n2)CC1 (configuration not stated) | 100 (≈ 176 µM) | – | –
CN1CCN(c2nc(Oc3ccc(C#N)cc3)nc(-c3ccc(N4C(=O)CSC4c4ccc([N+](=O)[O-])cc4)cc3)n2)CC1 (configuration not stated) | 100 (≈ 168 µM) | – | –
CN1CCN(c2nc(Oc3ccc(C#N)cc3)nc(-c3ccc(N4C(=O)CSC4c4ccc(O)cc4)cc3)n2)CC1 (configuration not stated) | 12.5 (≈ 22.1 µM) | > 62.5 | 99
COc1ccc(C2SCC(=O)N2c2ccc(-c3nc(Oc4ccc(C#N)cc4)nc(N4CCN(C)CC4)n3)cc2)cc1 (configuration not stated) | 25 (≈ 43.1 µM) | > 62.5 | –
CN1CCN(c2nc(Oc3ccc(C#N)cn3)nc(-c3ccc(N4C(=O)CSC4c4ccccc4)cc3)n2)CC1 (configuration not stated) | 125 (≈ 227 µM) | – | –
CN1CCN(c2nc(Oc3ccc(C#N)cn3)nc(-c3ccc(N4C(=O)CSC4c4ccc(Cl)cc4)cc3)n2)CC1 (configuration not stated) | 100 (≈ 171 µM) | – | –
CN1CCN(c2nc(Oc3ccc(C#N)cn3)nc(-c3ccc(N4C(=O)CSC4c4ccc(Br)cc4)cc3)n2)CC1 (configuration not stated) | 62.5 (≈ 99.3 µM) | – | –
CN1CCN(c2nc(Oc3ccc(C#N)cn3)nc(-c3ccc(N4C(=O)CSC4c4ccc(F)cc4)cc3)n2)CC1 (configuration not stated) | 6.25 (≈ 11 µM) | > 62.5 | 99
CN1CCN(c2nc(Oc3ccc(C#N)cn3)nc(-c3ccc(N4C(=O)CSC4c4ccc([N+](=O)[O-])cc4)cc3)n2)CC1 (configuration not stated) | 100 (≈ 168 µM) | – | –
CN1CCN(c2nc(Oc3ccc(C#N)cn3)nc(-c3ccc(N4C(=O)CSC4c4ccc(O)cc4)cc3)n2)CC1 (configuration not stated) | 3.12 (≈ 5.51 µM) | > 62.5 | 99
COc1ccc(C2SCC(=O)N2c2ccc(-c3nc(Oc4ccc(C#N)cn4)nc(N4CCN(C)CC4)n3)cc2)cc1 (configuration not stated) | 6.25 (≈ 10.8 µM) | > 62.5 | 99
CC[C@@H](CO)NCCN[C@@H](CC)CO [ETHAMBUTOL] | 3.12 (≈ 15.3 µM) | > 62.5 | –
NNC(=O)c1ccncc1 [ISONIAZID] | 0.2 (≈ 1.46 µM) | > 62.5 | –
NC(=O)c1cnccn1 [PYRAZINAMIDE] | 6.25 (≈ 50.8 µM) | > 62.5 | –
CO[C@H]1/C=C/O[C@@]2(C)Oc3c(C)c(O)c4c(O)c(c(/C=N/N5CCN(C)CC5)c(O)c4c3C2=O)NC(=O)/C(C)=C\C=C\[C@H](C)[C@H](O)[C@@H](C)[C@@H](O)[C@@H](C)[C@H](OC(C)=O)[C@@H]1C [RIFAMPIN] | 0.25 (≈ 0.304 µM) | > 62.5 | –
